ChEMBL document CHEMBL1933027, “Time-dependent botulinum neurotoxin serotype A metalloprotease inhibitors” (Bioorg Med Chem, 2011)
Activity calls are given as the source filed them. The calls are words filed in the database; no cut-off is given here. Peptide text beside a SMILES is read from it. * marks the point of attachment. X1 = O=C(C(S)Cc1ccccc1)*

Legend:
[1] = molecular target: T1, Botulinum neurotoxin type A (Clostridium botulinum, UniProt P0DPI0); assay: Inhibition of Clostridium botulinum BoNT/A light chain-mediated SNAP-25 substrate cleavage after 40 mins by FRET assay
T1 sequence (P0DPI0 2-448 limits assumed): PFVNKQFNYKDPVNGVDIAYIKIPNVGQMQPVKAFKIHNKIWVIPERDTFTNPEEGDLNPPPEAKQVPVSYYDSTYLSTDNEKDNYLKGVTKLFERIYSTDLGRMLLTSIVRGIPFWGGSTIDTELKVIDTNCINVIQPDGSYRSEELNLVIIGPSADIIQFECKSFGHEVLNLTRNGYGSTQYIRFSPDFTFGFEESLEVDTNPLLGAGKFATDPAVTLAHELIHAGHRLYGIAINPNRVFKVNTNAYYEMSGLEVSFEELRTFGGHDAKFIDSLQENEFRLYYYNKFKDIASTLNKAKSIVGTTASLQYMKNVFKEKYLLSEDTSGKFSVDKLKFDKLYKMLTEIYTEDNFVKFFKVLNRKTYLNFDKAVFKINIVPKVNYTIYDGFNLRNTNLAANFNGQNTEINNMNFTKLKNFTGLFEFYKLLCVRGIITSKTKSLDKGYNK
How it was run: (§1)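 Recombinant BoNT/A LC at 2 nM was incubated with 20 μM SNAP-25 peptide (AA 187–203, DnpK/daciaC-labelled) for 40 min at 37 °C. Cleaved-substrate fluorescence was read at 485 nm with excitation at 398 nm. IC50 is the compound concentration giving 50% inhibition, averaged over two experiments.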

Lethal factor = molecular target: T2, Lethal factor (Bacillus anthracis, UniProt P15917); assay: Inhibition of Bacillus anthracis lethal factor using MCA-KKVYPYPME[dnp]Kamide peptide substrate after 30 mins by FRET assay
T2 sequence (P15917 whole entry): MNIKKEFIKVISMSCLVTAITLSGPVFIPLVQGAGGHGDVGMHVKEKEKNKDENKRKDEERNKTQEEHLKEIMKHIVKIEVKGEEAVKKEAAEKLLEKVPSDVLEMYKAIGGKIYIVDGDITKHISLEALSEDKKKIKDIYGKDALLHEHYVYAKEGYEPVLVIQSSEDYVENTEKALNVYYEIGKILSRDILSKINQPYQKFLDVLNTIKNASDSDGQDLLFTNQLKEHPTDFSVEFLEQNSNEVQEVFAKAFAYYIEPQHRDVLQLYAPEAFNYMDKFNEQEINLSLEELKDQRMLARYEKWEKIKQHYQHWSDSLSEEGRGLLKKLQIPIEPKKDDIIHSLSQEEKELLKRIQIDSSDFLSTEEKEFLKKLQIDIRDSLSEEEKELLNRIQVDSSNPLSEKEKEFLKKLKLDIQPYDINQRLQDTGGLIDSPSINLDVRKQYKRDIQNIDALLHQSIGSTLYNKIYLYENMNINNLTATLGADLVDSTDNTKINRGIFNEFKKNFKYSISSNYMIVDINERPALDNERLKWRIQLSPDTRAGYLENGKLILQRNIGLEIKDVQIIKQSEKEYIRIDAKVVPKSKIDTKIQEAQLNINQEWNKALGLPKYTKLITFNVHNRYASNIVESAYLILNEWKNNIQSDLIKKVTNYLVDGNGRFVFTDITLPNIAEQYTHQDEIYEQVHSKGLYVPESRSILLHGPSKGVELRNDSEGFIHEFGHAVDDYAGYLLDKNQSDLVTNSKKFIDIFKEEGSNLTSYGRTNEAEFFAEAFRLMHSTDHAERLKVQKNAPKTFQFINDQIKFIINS

[2] = molecular target: T1, Botulinum neurotoxin type A; assay: Inhibition of Clostridium botulinum botulinum neurotoxin type A light chain; how it was run: as §1
[3] = molecular target: Matrix metalloproteinase-9 (Homo sapiens, UniProt P14780); assay: Inhibition of human MMP9
Matrix metalloproteinase-9, sequence (P14780 whole entry): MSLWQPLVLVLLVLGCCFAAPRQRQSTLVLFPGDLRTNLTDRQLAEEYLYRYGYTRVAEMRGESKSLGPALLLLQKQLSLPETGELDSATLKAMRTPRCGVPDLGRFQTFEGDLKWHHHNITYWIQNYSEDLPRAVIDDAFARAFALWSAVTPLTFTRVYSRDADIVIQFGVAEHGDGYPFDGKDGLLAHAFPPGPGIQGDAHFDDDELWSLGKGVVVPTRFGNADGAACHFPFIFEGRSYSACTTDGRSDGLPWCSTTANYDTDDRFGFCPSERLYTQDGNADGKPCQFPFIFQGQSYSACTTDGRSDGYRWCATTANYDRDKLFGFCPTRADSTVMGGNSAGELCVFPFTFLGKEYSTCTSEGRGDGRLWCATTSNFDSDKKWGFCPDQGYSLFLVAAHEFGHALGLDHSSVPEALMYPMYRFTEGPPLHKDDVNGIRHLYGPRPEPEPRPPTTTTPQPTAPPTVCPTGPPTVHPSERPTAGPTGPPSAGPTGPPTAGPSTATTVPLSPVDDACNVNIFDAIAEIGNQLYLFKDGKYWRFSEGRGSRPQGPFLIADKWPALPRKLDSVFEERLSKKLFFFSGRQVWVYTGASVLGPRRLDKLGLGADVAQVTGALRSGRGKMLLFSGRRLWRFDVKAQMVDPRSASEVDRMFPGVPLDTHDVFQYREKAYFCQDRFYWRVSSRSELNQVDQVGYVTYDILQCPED

[4] = molecular target: Botulinum neurotoxin type A (Clostridium botulinum) (UniProt P0DPI0); assay: Inhibition of clostridium botulinum BoNT/A-mediated SNAP-25 substrate cleavage in chicken neurons at 30 uM preincubated for 15 mins before substrate addition
Botulinum neurotoxin type A (Clostridium botulinum), sequence (P0DPI0 2-448 limits assumed): as the sequence (P0DPI0 2-448 limits assumed) above

[5] = molecular target: Botulinum neurotoxin type A (Clostridium botulinum) (UniProt P0DPI0); assay: Inhibition of Clostridium botulinum BoNT/A light chain-mediated SNAP-25 substrate cleavage preincubated for 15 mins in presence of cysteine before substrate addition by FRET assay
How it was run: (§2)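 The potential inactivator (2.5 or 5 mM) was preincubated with compound in the assay mixture for 15 min at 37 °C. 17-mer SNAP-25 substrate and BoNT/A LC were then added, and activity was read in the FRET assay (37 °C, 40 min, ex 398/em 485 nm).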

[6] = molecular target: T3, Botulinum neurotoxin type B (Clostridium botulinum, UniProt P10844); assay: Inhibition of Clostridium botulinum BoNT/B light chain after 40 mins by FRET-based assay
T3 sequence (P10844 whole entry): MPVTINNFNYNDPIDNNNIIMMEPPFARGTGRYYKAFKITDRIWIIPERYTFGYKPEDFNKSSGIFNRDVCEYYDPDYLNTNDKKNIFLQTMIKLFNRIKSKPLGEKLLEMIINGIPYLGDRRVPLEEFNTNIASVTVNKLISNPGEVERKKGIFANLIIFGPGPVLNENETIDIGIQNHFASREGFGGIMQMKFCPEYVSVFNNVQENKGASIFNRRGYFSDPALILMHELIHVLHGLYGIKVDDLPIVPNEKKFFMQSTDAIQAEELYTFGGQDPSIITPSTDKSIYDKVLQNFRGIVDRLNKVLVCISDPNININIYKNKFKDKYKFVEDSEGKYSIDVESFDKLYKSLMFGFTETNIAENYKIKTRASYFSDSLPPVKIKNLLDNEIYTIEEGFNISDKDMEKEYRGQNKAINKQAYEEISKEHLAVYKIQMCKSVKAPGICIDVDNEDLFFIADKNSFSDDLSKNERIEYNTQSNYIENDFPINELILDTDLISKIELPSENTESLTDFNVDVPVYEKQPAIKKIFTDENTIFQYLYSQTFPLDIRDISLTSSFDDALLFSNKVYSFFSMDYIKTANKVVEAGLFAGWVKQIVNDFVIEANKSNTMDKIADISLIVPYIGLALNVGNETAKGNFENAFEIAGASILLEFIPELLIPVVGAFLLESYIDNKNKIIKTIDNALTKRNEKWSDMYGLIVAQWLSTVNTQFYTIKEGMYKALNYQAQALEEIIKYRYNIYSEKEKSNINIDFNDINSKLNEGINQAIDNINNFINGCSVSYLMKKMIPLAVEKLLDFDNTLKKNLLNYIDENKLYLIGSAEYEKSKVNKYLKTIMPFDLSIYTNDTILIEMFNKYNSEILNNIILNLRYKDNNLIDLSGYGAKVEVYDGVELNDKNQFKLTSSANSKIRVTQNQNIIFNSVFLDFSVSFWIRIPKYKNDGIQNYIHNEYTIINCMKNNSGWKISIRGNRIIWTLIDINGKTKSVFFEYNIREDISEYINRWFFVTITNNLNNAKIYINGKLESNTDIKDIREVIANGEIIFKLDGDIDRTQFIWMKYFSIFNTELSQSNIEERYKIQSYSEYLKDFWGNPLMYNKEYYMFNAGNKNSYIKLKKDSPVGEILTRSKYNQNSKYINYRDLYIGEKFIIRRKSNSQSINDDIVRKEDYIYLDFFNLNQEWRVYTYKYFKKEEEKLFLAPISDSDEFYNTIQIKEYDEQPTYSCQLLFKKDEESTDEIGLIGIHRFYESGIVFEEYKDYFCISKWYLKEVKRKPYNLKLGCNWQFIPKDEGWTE

Interstitial collagenase = molecular target: T4, Interstitial collagenase (Homo sapiens, UniProt P03956); assay: Inhibition of human MMP1
T4 sequence (P03956 whole entry): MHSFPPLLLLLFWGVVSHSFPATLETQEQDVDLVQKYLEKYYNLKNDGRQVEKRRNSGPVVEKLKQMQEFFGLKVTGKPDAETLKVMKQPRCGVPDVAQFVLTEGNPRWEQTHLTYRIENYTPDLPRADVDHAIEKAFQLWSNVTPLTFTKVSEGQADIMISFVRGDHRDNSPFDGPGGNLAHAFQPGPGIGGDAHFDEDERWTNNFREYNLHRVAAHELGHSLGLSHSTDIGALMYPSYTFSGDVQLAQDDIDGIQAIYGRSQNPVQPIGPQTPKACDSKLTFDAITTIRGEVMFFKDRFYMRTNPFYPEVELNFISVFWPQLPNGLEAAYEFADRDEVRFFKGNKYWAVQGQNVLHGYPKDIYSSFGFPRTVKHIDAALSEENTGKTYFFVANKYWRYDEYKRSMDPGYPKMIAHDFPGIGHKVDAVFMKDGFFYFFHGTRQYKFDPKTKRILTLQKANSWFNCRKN

[7] = molecular target: 72 kDa type IV collagenase (Homo sapiens, UniProt P08253); assay: Inhibition of human MMP2
72 kDa type IV collagenase, sequence (P08253 whole entry): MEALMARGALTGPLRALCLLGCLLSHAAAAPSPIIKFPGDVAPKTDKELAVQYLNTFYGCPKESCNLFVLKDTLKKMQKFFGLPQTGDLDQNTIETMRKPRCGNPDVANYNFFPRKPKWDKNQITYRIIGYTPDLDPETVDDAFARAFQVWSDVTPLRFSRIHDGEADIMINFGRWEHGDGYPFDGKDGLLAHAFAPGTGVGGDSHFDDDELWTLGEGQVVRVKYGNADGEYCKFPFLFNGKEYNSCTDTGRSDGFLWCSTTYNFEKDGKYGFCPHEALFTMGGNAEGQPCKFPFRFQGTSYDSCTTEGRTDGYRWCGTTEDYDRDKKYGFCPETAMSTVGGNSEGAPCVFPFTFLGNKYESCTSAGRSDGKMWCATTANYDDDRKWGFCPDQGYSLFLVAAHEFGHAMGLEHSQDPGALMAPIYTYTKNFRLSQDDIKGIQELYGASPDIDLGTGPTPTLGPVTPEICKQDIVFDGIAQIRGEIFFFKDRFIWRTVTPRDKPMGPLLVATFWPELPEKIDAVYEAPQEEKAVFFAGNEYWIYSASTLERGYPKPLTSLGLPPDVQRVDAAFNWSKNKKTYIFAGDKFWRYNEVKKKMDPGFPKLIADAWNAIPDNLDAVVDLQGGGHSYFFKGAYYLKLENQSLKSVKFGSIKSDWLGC

[8] = molecular target: Botulinum neurotoxin type A (Clostridium botulinum) (UniProt P0DPI0); assay: Inhibition of Clostridium botulinum BoNT/A light chain-mediated SNAP-25 substrate cleavage preincubated for 15 mins in presence of glutathione before substrate addition by FRET assay; how it was run: as §2
[9] = molecular target: Botulinum neurotoxin type A (Clostridium botulinum) (UniProt P0DPI0); assay: Inhibition of clostridium botulinum BoNT/A light chain assessed as residual activity using SNAP-25 as substrate at 50 uM after 90 mins measured after dialysis by FRET-based assay relative to 6-(4,5-dihydro-1H-imidazol-2-yl)-2-(4-(4-(4,5-dihydro-1H-imidazol-2-yl)phenoxy)phenyl)-1H-indole
How it was run: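 BoNT/A LC was co-incubated with inhibitor or a DMSO-equivalent control at 37 °C for 90 min. Samples were then dialysed (3,500 MWCO) against 20 mM HEPES pH 7.4, 10% glycerol, 0.05% Tween-20 for 20–24 h at 2–8 °C. Remaining activity was measured by the standard FRET assay.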

[10] = molecular target: Botulinum neurotoxin type A (Clostridium botulinum) (UniProt P0DPI0)
[11] = molecular target: T1, Botulinum neurotoxin type A; assay: Inhibition of Clostridium botulinum BoNT/A light chain-mediated SNAP-25 substrate cleavage preincubated for 90 mins by FRET assay
How it was run: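 Compound was preincubated with BoNT/A LC for 90 min before the 40-min FRET assay (20 μM SNAP-25 peptide, 2 nM enzyme, 37 °C, ex 398/em 485 nm). IC50 is the concentration giving 50% inhibition.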

[12] = molecular target: T1, Botulinum neurotoxin type A; assay: Inhibition of Clostridium botulinum BoNT/A light chain after 40 mins by HPLC assay
How it was run: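 Incubation was at 37 °C for 40 min with 6 nM BoNT/A LC and 60 μM 17-mer SNAPtide substrate. Samples were separated by reverse-phase C18 HPLC, effluent was monitored at 365 nm, and peaks were quantified by integration.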

[13] = molecular target: Botulinum neurotoxin type A (Clostridium botulinum) (UniProt P0DPI0); assay: Inhibition of Clostridium botulinum BoNT/A light chain-mediated SNAP-25 substrate cleavage preincubated for 15 mins in presence of zinc ion before substrate addition by FRET assay; how it was run: as §2
[14] = molecular target: Botulinum neurotoxin type A (Clostridium botulinum) (UniProt P0DPI0); assay: Ratio of Kinact to Ki for clostridium botulinum BoNT/A light chain
How it was run: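 BoNT/A LC was incubated with selected inhibitor concentrations for various times. Remaining activity was then measured by the FRET assay, and kobs/[I] was derived from the plotted data using a published method.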

## N#C/C(=C\c1ccc(-c2cccs2)s1)c1cc2ccccc2[nH]1
[1]
  IC50: > 100 µM
Lethal factor
  IC50: > 100 µM

## N#C/C(=C\c1c(Cl)ncnc1Cl)c1nc2ccccc2[nH]1
Lethal factor
  IC50: > 100 µM

## N#C/C(=C\c1cc(-c2ccccc2)cnc1Cl)c1nc2ccccc2[nH]1
[1]
  IC50: > 100 µM
Lethal factor
  IC50: > 100 µM

## N#C/C(=C\c1c[nH]c2cccc([N+](=O)[O-])c12)c1nc2ccccc2[nH]1
[1]
  IC50: > 100 µM
Lethal factor
  IC50: > 100 µM

## Cc1ccc(/C=C(\C#N)c2nc3ccccc3[nH]2)s1
[1]
  IC50: > 100 µM
Lethal factor
  IC50: > 100 µM

## Cc1cc(/C=C(\C#N)c2nc3ccccc3[nH]2)sc1C
[1]
  IC50: > 100 µM
Lethal factor
  IC50: > 100 µM

## COc1ccc(/C=C(\C#N)c2nc3ccccc3[nH]2)cc1Br
[1]
  IC50: > 100 µM
Lethal factor
  IC50: > 100 µM

## CSCC[C@H](NC(=O)[C@H](CCCCN)NC(=O)[C@@H](NC(=O)[C@H](C)NC(=O)[C@H](CCCNC(=N)N)NC(=O)C(S)Cc1ccccc1)[C@@H](C)O)C(=O)N[C@@H](CC(C)C)C(=O)O (stereo not given in full) (X1-RATKML-OH)
[2]
  Ki: 330 nM

## N#C/C(=C\c1cccs1)c1nc2ccccc2[nH]1
[1]
  IC50: > 100 µM
Lethal factor
  IC50: > 100 µM

## Cn1c(/C(C#N)=C/c2ccc(-c3cccs3)s2)[n+](C)c2ccccc21
[1]
  IC50: > 100 µM

## N#C/C(=C\c1ccc(-c2cccs2)s1)c1nc2ccccc2o1
[1]
  IC50: > 100 µM

## COc1ccc(/C=C(\C#N)c2nc3ccccc3[nH]2)cc1OC
[1]
  IC50: > 100 µM
Lethal factor
  IC50: > 100 µM

## N#C/C(=C\c1ccc(-c2cccs2)s1)c1nc2ccccc2[nH]1
[3]
  IC50: > 100 µM
[4]
  inhibition: 58%
[1]
  IC50: 26 µM
[5]
  inhibition: Active
[6]
  IC50: > 100 µM
Interstitial collagenase
  IC50: > 100 µM
[7]
  IC50: > 100 µM
[8]
  inhibition: Active
Lethal factor
  IC50: > 100 µM
[9]
  Ratio: 1.13
[10]
  TDI: Active
[11]
  IC50: 17 µM
[12]
  IC50: 29 µM
[13]
  inhibition: Active
[14]
  Ratio: 326 M⁻¹ s⁻¹
